Measurements taken from ChEMBL document CHEMBL1156333 (Bioorg Med Chem, 2010).
Active and inactive are the calls of the source. No cut-off for these calls is given here.

Experiments:
[1] = test system: Human immunodeficiency virus 2; test: Antiviral activity against HIV2 ROD infected in human CEM cells assessed as inhibition of syncytia formation after 4 days; assay type: functional, organism-based; settings: Human immunodeficiency virus 2, ISOLATE ROD, CCRF-CEM, 96 h
How it was run: (§1)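 Human CEM cells (~3 × 10^5 cells/mL) were infected with ~100 CCID50/mL of HIV-1(IIIB) or HIV-2(ROD) and seeded with compound dilutions. After 4 days at 37 °C, syncytia formation was scored microscopically.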

[2] = test system: Felid alphaherpesvirus 1; test: Antiviral activity against Feline herpes virus assessed as inhibition of virus-induced cytopathicity by cell based assay; assay type: functional, organism-based
[3] = test system: Human immunodeficiency virus 1; test: Antiviral activity against HIV1 3B infected in human CEM cells assessed as inhibition of syncytia formation after 4 days; assay type: functional, organism-based; settings: Human immunodeficiency virus 1, 3B, CCRF-CEM, 96 h; how it was run: as §1
[4] = test system: Mammalian orthoreovirus 1; test: Antiviral activity against Reovirus 1 assessed as inhibition of virus-induced cytopathicity by cell based assay; assay type: functional, organism-based
[5] = test system: Respiratory syncytial virus; test: Antiviral activity against Respiratory syncytial virus Long infected in human HeLa cells assessed as inhibition of virus-induced cytopathicity at 100 uM; assay type: functional, organism-based
How it was run: (§2)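 Confluent monolayers (Vero for Punta Toro, HeLa for RSV strain Long) were infected with 100 CCID50 of virus. After 1–2 h adsorption, residual virus was removed and cells were incubated with the compound, 100 μM being the highest level tested. Cytopathicity was scored when untreated infected controls reached full cytopathic effect.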

[6] = test system: Vesicular stomatitis virus; test: Antiviral activity against Vesicular stomatitis virus infected in human HeLa cells assessed as inhibition of virus-induced cytopathicity at 100 uM; assay type: functional, organism-based
[7] = test system: Human alphaherpesvirus 1; test: Antiviral activity against Herpes simplex virus 1 KOS assessed as inhibition of virus-induced cytopathicity by cell based assay; assay type: functional, organism-based; settings: Human alphaherpesvirus 1, KOS
[8] = test system: Feline coronavirus; test: Antiviral activity against Feline coronavirus assessed as inhibition of virus-induced cytopathicity by cell based assay; assay type: functional, organism-based; settings: Alphacoronavirus 1
[9] = Cytotoxicity against human HEL cells; assay type: cell-based
How it was run: (§3)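 MDCK, HEL and HeLa cultures run alongside the cytopathicity assays received graded compound levels up to 100 μM. Toxicity was scored as the minimum cytotoxic concentration, the lowest level causing a microscopically detectable change in cell morphology.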

[10] = test system: Human respirovirus 3; test: Antiviral activity against Parainfluenza 3 virus assessed as inhibition of virus-induced cytopathicity by cell based assay; assay type: functional, organism-based
[11] = test system: Hepatitis C virus; test: Antiviral activity against HCV infected in human HuH5.2 cells carrying subgenomic HCV replicon assessed as inhibition of replicon replication by luciferase reporter gene assay; assay type: functional, organism-based, Hepacivirus hominis; settings: Huh-5-2
How it was run: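 Huh 5-2 cells are Huh 7 cells carrying the subgenomic replicon I389luc-ubi-neo/NS3-3′/5.1. They were maintained in DMEM with 10% heat-inactivated FCS, non-essential amino acids, penicillin/streptomycin and 250 μg/mL G418. Cells were seeded at 5 × 10^3 cells/well in medium without G418 and exposed to compound.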

[12] = test system: Vesicular stomatitis virus; test: Antiviral activity against Vesicular stomatitis virus infected in human HeLa cells assessed as inhibition of virus-induced cytopathicity; assay type: functional, organism-based
[13] = test system: Cytomegalovirus; test: Antiviral activity against Cytomegalovirus assessed as inhibition of virus-induced cytopathicity by cell based assay; assay type: functional, organism-based; settings: Human betaherpesvirus 5
[14] = test system: Influenza B virus; test: Antiviral activity against Influenza B virus infected in MDCK cells assessed as inhibition of virus-induced cytopathicity; assay type: functional, organism-based
[15] = test system: Respiratory syncytial virus; test: Antiviral activity against Respiratory syncytial virus Long infected in human HeLa cells assessed as inhibition of virus-induced cytopathicity; assay type: functional, organism-based
[16] = test system: Vaccinia virus; test: Antiviral activity against Vaccinia virus lederle infected in human HEL cells assessed as inhibition of virus-induced cytopathicity at 100 uM; assay type: functional, organism-based; settings: Orthopoxvirus vaccinia
[17] = Cytotoxicity against MDCK cells; assay type: cell-based, Canis lupus familiaris; settings: dog; how it was run: as §3
[18] = test system: Influenza B virus; test: Antiviral activity against Influenza B virus infected in MDCK cells assessed as inhibition of virus-induced cytopathicity at 100 uM; assay type: functional, organism-based
[19] = test system: Influenza A virus; test: Antiviral activity against Influenza A virus H3N2 infected in MDCK cells assessed as inhibition of virus-induced cytopathicity at 100 uM; assay type: functional, organism-based
[20] = test system: Sindbis virus; test: Antiviral activity against Sindbis virus assessed as inhibition of virus-induced cytopathicity by cell based assay; assay type: functional, organism-based
[21] = test system: Vaccinia virus; test: Antiviral activity against Vaccinia virus lederle infected in human HEL cells assessed as inhibition of virus-induced cytopathicity; assay type: functional, organism-based; settings: Orthopoxvirus vaccinia
[22] = Cytotoxicity against human HuH5.2 cells; assay type: cell-based, Huh-5-2
[23] = test system: Human alphaherpesvirus 2; test: Antiviral activity against Herpes simplex virus 2 assessed as inhibition of virus-induced cytopathicity by cell based assay; assay type: functional, organism-based
[24] = test system: Coxsackievirus B4; test: Antiviral activity against Coxsackievirus B4 assessed as inhibition of virus-induced cytopathicity by cell based assay; assay type: functional, organism-based; settings: Enterovirus B
[25] = test system: Punta Toro virus; test: Antiviral activity against Punta Toro virus infected in african green monkey Vero cells assessed as inhibition of virus-induced cytopathicity at 100 uM; assay type: functional, organism-based; how it was run: as §2
[26] = test system: Influenza A virus; test: Antiviral activity against Influenza A virus H3N2 infected in MDCK cells assessed as inhibition of virus-induced cytopathicity; assay type: functional, organism-based
[27] = test system: Human alphaherpesvirus 1; test: Antiviral activity against thymidine kinase deficient ACV resistant Herpes simplex virus 1 KOS assessed as inhibition of virus-induced cytopathicity by cell based assay; assay type: functional, organism-based; settings: Human alphaherpesvirus 1, KOS
[28] = Cytotoxicity against human HeLa cells; assay type: cell-based; how it was run: as §3
[29] = test system: Punta Toro virus; test: Ratio of compound EC50 over ribavirin antiviral EC50 for Punta Toro virus; assay type: functional
[30] = test system: Vaccinia virus; test: Ratio of compound EC50 over ribavirin EC50 for Vaccinia virus lederle; assay type: functional, Orthopoxvirus vaccinia
[31] = test system: Punta Toro virus; test: Antiviral activity against Punta Toro virus infected in african green monkey Vero cells assessed as inhibition of virus-induced cytopathicity; assay type: functional, organism-based

SMILES	EC50 [1]	EC50 [2]	EC50 [3]	EC50 [4]	EC50 [7]	EC50 [8]	MCC [9]	EC50 [10]	EC50 [11]	EC50 [13]	EC50 [14]	EC50 [15]	MCC [17]	EC50 [20]	EC50 [21]	MCC [22]	EC50 [23]	EC50 [24]	EC50 [26]	MCC [28]	also measured
NC(=O)c1ncn([C@@H]2O[C@H](COP(=O)(N[C@@H](Cc3ccccc3)C(=O)OCc3ccccc3)Oc3cccc4ccccc34)[C@@H](O)[C@H]2O)n1 (stereo not given in full)	> 100 µM	> 100 µM	> 100 µM	> 100 µM	> 100 µM	> 100 µM	> 100 µM	> 100 µM	> 70 µM	> 100 µM	> 100 µM	> 20 µM	> 100 µM	> 100 µM	100 µM	> 100 µM	> 100 µM	> 100 µM	> 100 µM	> 100 µM	inhibition [5]: inactive; inhibition [6]: inactive; EC50 [12]: > 20 µM; inhibition [16]: inactive; inhibition [18]: inactive; inhibition [19]: inactive; inhibition [25]: inactive; EC50 [27]: > 100 µM
C[C@H](NP(=O)(OC[C@H]1O[C@@H](n2cnc(C(N)=O)n2)[C@H](O)[C@@H]1O)Oc1cccc2ccccc12)C(=O)OCc1ccccc1 (stereo not given in full)	> 100 µM	> 100 µM	> 100 µM	> 100 µM	> 100 µM	> 100 µM	> 100 µM	> 100 µM	68 µM	> 100 µM	14 µM	45 µM	> 100 µM	> 100 µM	100 µM	> 100 µM	> 100 µM	> 100 µM	18 µM	> 100 µM	EC50 [12]: 20 µM; EC50 [27]: > 100 µM
NC(=O)c1ncn([C@@H]2O[C@H](COP(=O)(NCC(=O)OCc3ccccc3)Oc3cccc4ccccc34)[C@@H](O)[C@H]2O)n1 (stereo not given in full)	> 100 µM	> 100 µM	> 100 µM	> 100 µM	> 100 µM	> 100 µM	> 100 µM	> 100 µM	–	> 100 µM	> 20 µM	58 µM	> 100 µM	> 100 µM	20 µM	> 100 µM	> 100 µM	> 100 µM	> 20 µM	> 100 µM	Ratio [29]: 3; MCC [11]: > 100 µM; Ratio [30]: 3; EC50 [27]: > 100 µM
NC(=O)c1ncn([C@@H]2O[C@H](CO)[C@@H](O)[C@H]2O)n1 [RIBAVIRIN]	–	–	–	–	–	–	> 100 µM	–	87 µM	–	–	19 µM	> 100 µM	–	–	> 100 µM	–	–	–	> 100 µM	EC50 [31]: 183 µM
